High-throughput results deposited in PubChem by Broad Institute.
This is a sample that favours compounds with a hit; in the whole collection about 1.7% have one here.
Cneo AK release – causes C. neoformans cell lysis; AID 651654; lysis activity, % at 15 µM; actives 0.2% (n = 360,000); adenylate kinase release luminescence, 4 h; normalised: neutral wells 0, clomiphene wells 100;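 active = mean lysis activity across replicates of at least 80%, whatever share of replicates individually reach that level; inactive = mean lysis activity below 80%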
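read-out = cell lysis signal | test system = log-phase Cryptococcus neoformans yeast cells | input = cells at 5 × 10^6 per mL | medium = fresh YPD growth medium | signal = luminescent adenylate kinase detection reagent | timing = 4 h at 37 °C static, read 1 h later | dosing = single dose | controls = Clomiphene as positive lysis control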
F508del corr – CFTR F508del correction in bronchial cells; CFBE cells, YFP halide quenching; stimulated with forskolin plus potentiator P3; % fluorescence drop versus neutral controls; activity (quench increase), % at 7.58 µM; actives 0.36% (n = 350,000);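 active = mean added fluorescence quench of at least 8% versus neutral control, with both replicates also reaching 8%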;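 also: cells transiently co-express mutant CFTR-F508del with the halide-sensitive YFP; corrector assay measuring rescue of mutant channel to the surface after 24 h compound exposure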
CaV13 ICDI inh – Disruptors of the CACNA1D IQ motif to Ca2+-dependent inactivation inhibitor domain association, primary screening, Förster resonance energy transfer in intact living …; HEK cells, CFP/YFP FRET ICDI-IQ, plate reader, 10 min; percent FRET-ratio fall versus neutral wells; inhibition, % at 12.3 µM; actives 0.098% (n = 340,000); AID 743397;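 active = mean replicate inhibition of at least 30% and at least 1% of replicates passing that level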;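 also: 0% = median of the neutral control wells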
rRNA inh HTS – selective bacterial rRNA inhibition in E. coli | GFP signal change (wild-type ribosome), % (no concentration beside the values) | actives 1.6% (n = 350,000) | E. coli WT GFP vs humanized-ribosome RFP mutants, fluorescence, 24 h; stronger effect = lower value; DMSO median 0, no signal -100;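 active = significant combined selectivity score with lowered wild-type GFP, culture density cut under 30%, mutant RFP and density less affected; inactive = any of these conditions unmet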
AID977621 – wild-type E. coli growth inhibition versus H69 humanized strain – H69 mutant RFP, wild-type GFP, cherry-pick, dose response. shares compounds with rRNA inh HTS. fluorescence, 24 h. activity change, negative = inhibition at 50 µM. 1,900 tested, under 10 active. AID 977621;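 active = Wild-type ribosome reporter drop at least double the humanized mutant ribosome reporter drop, growth loss under a set limit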;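 also: wild-type GFP and H69 mutant RFP strains grown together 50/50 in each well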
AID977628 – E. coli growth inhibition, wild-type GFP versus h24 humanized RFP strain, dose response, h24 mutant RFP vs wild-type GFP, cherry-pick; shares compounds with rRNA inh HTS; E. coli WT GFP strain growth, fluorescence, 24 h; activity change, negative = inhibition at 50 µM; 1,900 tested, under 10 active; AID 977628;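 active = compound lowering the normal-ribosome reporter at least twice as much as the humanized-ribosome reporter, growth loss under a set limit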;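 also: wild-type GFP and h24 humanized RFP strains co-cultured 1 to 1 per well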
Numbers without * were called inactive; u = inconclusive; x = not tested or not shown.

SMILES | Cneo AK release | F508del corr | CaV13 ICDI inh | rRNA inh HTS | AID977621 | AID977628
CCc1ccc(NS(=O)(=O)c2cc3c(cc2C)n(C)c(=O)c(=O)n3C)cc1 | 0 | -1 | -41 | 2 | x | x
O=C(Nc1ccc(F)cc1)N1CCCCN2[C@@H](CO)[C@H](c3ccc(-c4ccncc4)cc3)[C@@H]2C1 | 0 | -1 | x | -20* | -9.3 | x
C[C@H](CO)N1C[C@H](C)[C@@H](CN(C)C(=O)CCCN(C)C)OCCCC[C@H](C)Oc2ccc(NC(=O)Cc3ccccc3)cc2C1=O | -1 | -1 | x | 2 | x | x
O=C(NC(=S)Nc1ccc(S(=O)(=O)Nc2nccs2)cc1)c1ccccc1 | -1 | x | -3 | x | x | x
C=CCN(CC(O)c1cccc([N+](=O)[O-])c1)C(C)CCc1ccccc1 (stereo not drawn) | x | 1 | -16 | -21* | u | x
Cc1ccc(-c2ccc3c(c2)O[C@@H](CN(C)C(=O)Nc2ccc(C(F)(F)F)cc2)[C@H](C)CN([C@@H](C)CO)S3(=O)=O)cc1 | -1 | 7 | x | -2 | x | x
